One molecule from ChEMBL document CHEMBL2203099, “Identification of a crucial amino acid in the helix position 6.51 of human tachykinin neurokinin 1 and 3 receptors contributing to the insurmountable mode of antagonism by dual NK₁/NK₃ antagonists” (J Med Chem, 2012) can be followed below.

The subject of assay [1] is HEK293. In words: Selectivity ratio of Ki for human NK3 Y247W mutant expressed in HEK293 cells to Ki for wild type human NK3 receptor expressed in HEK293 cells. It counts as cell-based.
The test system of assay [2] is HEK293. In words: Selectivity ratio of Ki for human NK3 H316W mutant expressed in HEK293 cells to Ki for wild type human NK3 receptor expressed in HEK293 cells. It counts as cell-based.
Assay [3] has as its target T1, Substance-P receptor (Homo sapiens, UniProt P25103). The assay can be described thus: Binding affinity at human NK1 receptor.
Assay [4] concerns the target T2, Substance-P receptor (Homo sapiens, UniProt P25103, F264Y). In words: Partial noncompetitive inhibition of human F264Y6.51 mutant expressed in HEK293 cells assessed as decrease in SP1-induced [3H]IP accumulation after 20 mins. Type of assay: cell-based. Conditions: read-out: pA2 (converted).
Assay [5] concerns the target Neuromedin-K receptor (Homo sapiens, UniProt P29371, H316F). In words: Displacement of radioligand [3H]osanetant at human NK3 H316F mutant expressed in HEK293 cells. Type of assay: cell-based.
In assay [6] the target is T3, Neuromedin-K receptor (Homo sapiens, UniProt P29371).
T3 sequence (P29371 whole entry): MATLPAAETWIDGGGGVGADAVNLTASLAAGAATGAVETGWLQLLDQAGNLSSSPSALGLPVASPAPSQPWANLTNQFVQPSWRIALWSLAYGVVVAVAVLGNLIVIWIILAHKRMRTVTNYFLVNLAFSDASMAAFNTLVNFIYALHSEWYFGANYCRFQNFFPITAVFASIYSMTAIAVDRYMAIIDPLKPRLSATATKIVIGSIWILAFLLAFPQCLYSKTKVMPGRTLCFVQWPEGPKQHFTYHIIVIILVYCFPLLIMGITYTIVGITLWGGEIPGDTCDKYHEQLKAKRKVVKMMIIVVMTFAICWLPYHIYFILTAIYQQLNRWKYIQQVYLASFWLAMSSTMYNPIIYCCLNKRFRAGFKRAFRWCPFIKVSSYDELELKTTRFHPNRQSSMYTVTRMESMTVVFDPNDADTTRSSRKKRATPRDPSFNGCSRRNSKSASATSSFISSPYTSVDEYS
The assay can be described thus: Displacement of [3H]osanetant from wild type human NK3 receptor expressed in HEK293 cells. Type of assay: cell-based.

Assay [7] addresses T1, Substance-P receptor. In words: Noncompetitive inhibition of wild type human NK1 receptor expressed in HEK293 cells assessed as decrease in SP1-induced [3H]IP accumulation after 20 mins. Type of assay: cell-based.
The target in assay [8] is T3, Neuromedin-K receptor. In words: Binding affinity to wild type human NK3 receptor.
The test system of assay [9] is T4, Neuromedin-K receptor (Homo sapiens), P29371 [Y315F].
T4 sequence (whole entry): T3 sequence (P29371 whole entry) with Y315F
In words: Antagonist activity at human NK3 Y315F6.51 mutant expressed in HEK293 cells assessed as decrease in [MePhe7]NKB-induced [3H]IP accumulation at 10 nM after 20 mins. It counts as functional, cell-based.

The target of assay [10] is T2, Substance-P receptor. In words: Displacement of radioligand [3H]SP from human NK1 F264Y6.51 mutant expressed in HEK293 cells. It counts as cell-based. A digest of the protocol:
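Membranes from transiently transfected HEK293 cells, 2.5 μg protein/well, in 50 mM HEPES pH 7.4 with 3 mM MnCl2, phosphoramidon, leupeptin and 0.04% BSA. 10 competitor concentrations (0.0003–10 μM), 90 min at rt. Nonspecific binding with 10 μM NK1 antagonist. Filtration, then scintillation counting. Ki by Cheng–Prusoff. Three experiments, each in duplicate.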

For assay [11], the target named is Neuromedin-K receptor (Homo sapiens, UniProt P29371, Y247F). In words: Displacement of radioligand [3H]osanetant at human NK3 Y247F mutant expressed in HEK293 cells. Type of assay: cell-based.
Neuromedin-K receptor (Homo sapiens, UniProt P29371, Y247F), sequence (P29371 whole entry Y247F): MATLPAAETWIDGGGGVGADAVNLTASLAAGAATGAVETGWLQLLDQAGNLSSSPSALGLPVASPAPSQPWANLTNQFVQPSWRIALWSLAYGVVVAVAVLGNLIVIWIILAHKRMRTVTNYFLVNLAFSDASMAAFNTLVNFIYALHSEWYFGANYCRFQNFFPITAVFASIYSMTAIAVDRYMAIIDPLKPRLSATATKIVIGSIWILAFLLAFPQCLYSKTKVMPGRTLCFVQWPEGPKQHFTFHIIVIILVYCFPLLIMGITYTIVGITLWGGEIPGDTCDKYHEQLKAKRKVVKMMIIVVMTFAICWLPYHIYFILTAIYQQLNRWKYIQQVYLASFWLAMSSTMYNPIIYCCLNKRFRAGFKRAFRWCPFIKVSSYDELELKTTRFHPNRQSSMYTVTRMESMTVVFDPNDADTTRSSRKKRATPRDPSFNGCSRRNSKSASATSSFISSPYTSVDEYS
Assay [12] has as its system HEK293. The assay can be described thus: Selectivity ratio of Ki for human NK3 Y247F mutant expressed in HEK293 cells to Ki for wild type human NK3 receptor expressed in HEK293 cells. It counts as cell-based.

Each structure is given as a SMILES string. Numbering of substitutions follows the chain as printed. Calls of active or inactive are those of the source. The calls are words filed in the database; no cut-off is given here.

For orientation: Ki means a measure of affinity in units of concentration, obtained from inhibition or displacement. A higher Ki goes with a looser hold on the target.

T1 sequence (P25103 whole entry): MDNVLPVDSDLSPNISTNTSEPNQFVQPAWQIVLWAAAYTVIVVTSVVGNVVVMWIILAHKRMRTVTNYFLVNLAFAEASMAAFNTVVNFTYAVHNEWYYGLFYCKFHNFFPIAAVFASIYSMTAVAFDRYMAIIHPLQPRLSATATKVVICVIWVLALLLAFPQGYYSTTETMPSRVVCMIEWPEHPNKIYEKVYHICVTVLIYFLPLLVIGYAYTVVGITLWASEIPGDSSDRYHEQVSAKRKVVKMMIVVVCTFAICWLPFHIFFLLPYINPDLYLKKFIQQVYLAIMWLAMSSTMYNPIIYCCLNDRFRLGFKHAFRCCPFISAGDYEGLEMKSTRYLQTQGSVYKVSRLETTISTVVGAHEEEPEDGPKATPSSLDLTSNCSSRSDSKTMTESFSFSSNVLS
T2 sequence (P25103 whole entry F264Y): as the sequence (P25103 whole entry) above, with F264Y counted along it
Neuromedin-K receptor (Homo sapiens, UniProt P29371, H316F), sequence (P29371 whole entry H316F): as the sequence (P29371 whole entry Y247F) above, with F247Y, H316F counted along it

Turning to `Cc1cc(F)ccc1-c1cc(N2CC[C@H](O)[C@H]2CO)ncc1N(C)C(=O)C(C)(C)c1cc(C(F)(F)F)cc(C(F)(F)F)c1`, the Ratio Ki amounted to 1.2 in the assay on HEK293 [1], 693 with HEK293 [2] and 1.3 in the assay on HEK293 [12]. Further, the Ki on Substance-P receptor [3] was 0.7 nM; at Neuromedin-K receptor [5], 12.5 nM; on Neuromedin-K receptor [6], 2.9 nM; at Neuromedin-K receptor [8], 2.9 nM; on Substance-P receptor [10] it was 1.1 nM; on Neuromedin-K receptor [11] it was 3.9 nM. The Kb at Substance-P receptor [4] was 28.8 nM. For the same molecule, on Substance-P receptor [7], the inhibition entry is “Active”. Further, the result in assay [9] was Active.
